From article PMC4962910 (Nature cell biology, 2014) come the findings set out here.

For assay [1], the target named is T1, NBS1 (Homo sapiens, UniProt O60934).
T1 sequence (O60934 1-382 limits assumed): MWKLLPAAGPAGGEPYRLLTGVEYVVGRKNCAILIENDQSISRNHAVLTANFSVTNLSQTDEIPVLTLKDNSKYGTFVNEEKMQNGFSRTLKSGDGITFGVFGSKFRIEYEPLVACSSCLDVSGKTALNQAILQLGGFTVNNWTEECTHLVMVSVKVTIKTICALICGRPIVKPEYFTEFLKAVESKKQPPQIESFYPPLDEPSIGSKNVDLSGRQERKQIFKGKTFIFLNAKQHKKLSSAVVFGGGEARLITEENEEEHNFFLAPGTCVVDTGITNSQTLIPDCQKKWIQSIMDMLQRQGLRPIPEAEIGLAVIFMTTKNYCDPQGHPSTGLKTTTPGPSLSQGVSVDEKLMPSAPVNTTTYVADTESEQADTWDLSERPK
Briefly: Isothermal titration calorimetry. Type of assay: binding.

Assay [2] concerns NBS1-GFP positive nucleoli. It counts as cell-based. Particulars: PARP inhibition (Supplementary Fig. 6c). The method in brief:
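U2OS cells stably expressing NBS1-GFP (U2OS-NBS1-GFP2) were grown in DME with 10 % fetal bovine serum, penicillin and streptomycin. Medium was supplemented with the PARP inhibitor veliparib (ABT888) for 1 h. Each cell was scored manually as positive or negative by visual presence of GFP signal within nucleoli.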

Assay [3] deals with NBS1 N-terminal FHA-BRCT region (sample of the ITC) (human). Briefly: ITC.

Non-standard residues stand in square brackets, D forms with d. Residues, ends and D or L forms follow the SMILES beside them. No end group written: not given here. pT = C[C@@H](OP(=O)(O)O)[C@H](N)C(=O)O; pS = N[C@@H](COP(=O)(O)O)C(=O)O

`CC(C)[C@H](NC(=O)[C@H](CC(=O)O)NC(=O)[C@@H](NC(=O)[C@H](CCC(=O)O)NC(=O)[C@H](CC(=O)O)NC(=O)[C@H](COP(=O)(O)O)NC(=O)[C@H](CO)NC(=O)[C@H](CO)NC(=O)[C@@H](N)CO)[C@@H](C)OP(=O)(O)O)C(=O)N[C@@H](CCC(=O)O)C(=O)O` [SDET] (H-SSS[pS]DE[pT]DVE-OH) had a Kd in assay [1] of about 1000 nM.

As to `C[C@]1(c2nc3c(C(N)=O)cccc3[nH]2)CCCN1` [PARP inhibition, Veliparib], the “number of cells with NBS1-GFP positive nucleoli” value in assay [2] was “small but reproducible decrease”.

B1: Treacle SDET phosphopeptide (SSSpSDEpTDVE) (peptide)
peptide: SSS[pS]DE[pT]DVE
Take B1: the Kd in assay [3] came out at 1000 nM. This counts as single-digit micromolar.
